Experimental findings from ChEMBL document CHEMBL5104108, “Concise synthesis and biological activity evaluation of novel pyrazinyl-aryl urea derivatives against several cancer cell lines, which can especially induce T24 apoptotic and necroptotic cell death” (RSC Med Chem, 2022) are described below.

For data set [1], the system named is T-24. Put plainly: Antiproliferative activity against human T24 cells measured after 48 hrs by MTT assay. Format: functional, cell-based. Conditions: T-24, 48 h. Summed up: (§1)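 Cells seeded 5 × 10^3 per well, grown overnight at 37 °C, then exposed to compound at final 1–40 μM (1, 2.5, 5, 7.5, 10, 12.5, 15, 20, 30, 40 μM) for the stated period. MTT added, 4 h at 37 °C, formazan dissolved in DMSO, absorbance read. IC50 = concentration killing 50% of cells relative to untreated control; mean ± S.D. of four independent experiments.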
A general note: Formazan colour is commonly taken as a measure of viable cells.

In data set [2] the test system is T-24. Put plainly: Antiproliferative activity against human T24 cells measured after 24 hrs by MTT assay. The settings on record: T-24, 24 h. Format: functional, cell-based. Summed up: as §1
Data set [3] relates to T-24. Put plainly: Induction of apoptosis in human T24 cells assessed as decrease in Bcl-2 expression at 5 to 7.5 uM measured by Western blot analysis. Conditions: dose 5-7.5 µM. Format: functional, cell-based. The method in brief: (§2)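 Apoptosis-related proteins measured by Western blot in T24 lysates: 40 μg protein per lane by SDS-PAGE, PVDF transfer, primary and peroxidase-linked secondary antibodies, ECL detection, densitometry of gray values with β-actin as loading control.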
Background: In western blotting, separated proteins are transferred to a membrane and probed.

Data set [4] relates to T-24. Put plainly: Induction of apoptosis in human T24 cells assessed as increase in caspase-8 expression at 0 to 5 uM measured by Western blot analysis. The data set is classed as functional, cell-based. The settings on record: dose 0-5 µM. The method in brief: as §2
Data set [5] has as its system T-24. The data set can be described thus: Induction of necroptosis in human T24 cells assessed as viable cells at 10 uM and measured by trypan blue exclusion assay. Format: functional. The settings on record: read-out: Activity. The method in brief:
(§3)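 T24 cells (2 × 10^5/well) exposed for 16 h with or without Nec-1 (60 μM), then stained with trypan blue. Viable and dead cells counted. Result given as % viable cells relative to untreated control.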

In data set [6] the test system is T-24. Put plainly: Induction of necroptosis in human T24 cells assessed as viable cells at 12.5 uM and measured by trypan blue exclusion assay. Format: functional. Conditions: read-out: Activity. The method in brief: as §3
In data set [7] the test system is T-24. The data set can be described thus: Up-regulation of MLKL expression in human T24 cells at 7.5 to 10 uM measured after 16 hrs by Western blot analysis. Format: functional, cell-based. The settings on record: dose 7.5-10 µM.
Data set [8] has as its system T-24. Put plainly: Up-regulation of p-RIPK1 expression in human T24 cells at 7.5 to 10 uM measured after 16 hrs by Western blot analysis. The data set is classed as functional, cell-based. Conditions: dose 7.5-10 µM.
Data set [9] relates to T-24. The data set can be described thus: Up-regulation of p-RIPK3 expression in human T24 cells at 7.5 to 10 uM measured after 16 hrs by Western blot analysis. Conditions: dose 7.5-10 µM. The data set is classed as functional, cell-based.
Data set [10] deals with T-24. Put plainly: Down-regulation of RIPK1 expression in human T24 cells at 7.5 to 10 uM measured in presence of 60 uM Nec-1 after 16 hrs by Western blot analysis. The data set is classed as functional, cell-based. The settings on record: dose 7.5-10 µM. The method in brief:
(§4)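 T24 cells co-incubated 16 h with or without Nec-1 (60 μM). Lysates quantified by BCA, 40 μg protein resolved by SDS-PAGE, transferred to PVDF, probed with primary and peroxidase-conjugated secondary antibodies, detected by ECL. Band gray values normalized to β-actin loading control.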

In data set [11] the test system is T-24. The data set can be described thus: Down-regulation of MLKL expression in human T24 cells at 7.5 to 10 uM measured in presence of 60 uM Nec-1 after 16 hrs by Western blot analysis. The data set is classed as functional, cell-based. Conditions: dose 7.5-10 µM. The method in brief:
as §4

In data set [12] the test system is T-24. Put plainly: Up-regulation of RIPK3 expression in human T24 cells at 2.5 to 7.5 uM measured by ELISA assay. The settings on record: dose 2.5-7.5 µM. The data set is classed as functional, cell-based. The method in brief: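 T24 cells pretreated, collected, diluted in PBS, counted and stored overnight at −20 °C. After membrane disruption, lysates centrifuged at 5000 × g for 5 min (4 °C). RIPK1, RIPK3 and MLKL levels then measured with ELISA kits.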

Data set [13] concerns T-24. Put plainly: Induction of intracellular reactive oxygen species production in human T24 cells at 5 to 10 uM measured in presence of 30 uM z-VAD after 16 hrs by flow cytometry analysis. The data set is classed as functional, cell-based. Conditions: dose 5-10 µM. Summed up:
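After 5-23 treatment (16 h), floating and adherent T24 cells pooled and loaded with DCFH-DA (final 10 μM) for 30 min at 37 °C in the dark. Cells washed, resuspended in PBS and read by flow cytometry; quantified by luminescence spectrometry as % of control. Runs with zVAD (30 μM) or Nec-1 (60 μM). Three parallel samples.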

Data set [14] is described as follows: Cmax in Sprague-Dawley rat at 12 mg/kg, IG measured HPLC analysis. Format: ADME, organism-based. Also noted: dose 12 mg/kg, route ig. Conditions: in vivo, po.
Data set [15] in a line: Tmax in Sprague-Dawley rat at 12 mg/kg, IG measured HPLC analysis. Format: ADME, organism-based. The settings on record: in vivo, po. The method in brief:
(§5)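 Fasted (12 h) male-unspecified Sprague-Dawley rats (250 ± 20 g), n = 6 per group. Single intragastric dose of suspension (2 mg mL−1 in Tween 80/0.9% NaCl 1.5:5 v/v). Orbital blood drawn at 0.5–48 h and plasma assayed by reversed-phase C18 HPLC-UV. One-compartment fit, weight 1.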

A short description of data set [16]: Tmax in Sprague-Dawley rat at 6 mg/kg, IG measured HPLC analysis. The data set is classed as ADME, organism-based. The settings on record: in vivo, po. The method in brief:
as §5

Data set [17] is described as follows: AUC (0 to 48 hrs) in Sprague-Dawley rat at 6 mg/kg, IG measured HPLC analysis. The settings on record: in vivo, po. The data set is classed as ADME, organism-based. Also noted: time < 48 hr, dose 6 mg/kg, route ig.
The nature of data set [18]: AUMC in Sprague-Dawley rat at 6 mg/kg, IG measured HPLC analysis. The settings on record: in vivo, po. Format: ADME, organism-based.
Data set [19] can be described thus: Half-life in Sprague-Dawley rat at 12 mg/kg, IG measured HPLC analysis. The data set is classed as ADME, organism-based. The settings on record: in vivo, po.

pIC50: −log10 of the molar value. Active and inactive are the calls of the source. The calls are words filed in the database; no cut-off is given here.

On to `O=C(Nc1ccc(C(F)(F)F)cc1)Nc1cccc(CNc2nccnc2Cl)c1`, for which the negative logarithm of the IC50 (pIC50) – broadly, the negative decadic logarithm of the IC50, by convention in mol/L – in data set [1] was 5.34; in data set [2], 5.04. Besides, the outcome in [3], in data set [4], in data set [7], in [8], in [9] and in data set [10] was Active. Besides, the outcome in data set [11], in data set [12] and in data set [13] was Active. Further, in data set [5], the viability at 10 µM stood at 38%. In addition, the viability at 12.5 µM in data set [6] stood at 24.8%. Further, the highest level in data set [14] (Cmax) was 3.36 µg/mL. Also, the results for the Tmax in data set [15] and in data set [16] were 12.4 h and 12 h, respectively. In addition, the AUC(0-t) (as a rule, exposure summed from dosing to a finite time, without extrapolation to infinity) at 48 h in data set [17] amounted to 30.8 µg·h/mL. The AUMC in [18] is on record as 606261 hr2.ng/ml. Besides, the half-life (commonly how long it takes for the measured level to halve) in data set [19] was 7.17 h.
